Reference: ChEMBL document CHEMBL1212940, “Polyacetylenes from the roots of Polyalthia debilis” (2010)
In brackets after ≈: the same amount, converted by molar mass. Activity calls are given as the source filed them. No cut-off for these calls is given here.

How the values were obtained:
Candida albicans = test: Antifungal activity against Candida albicans; assay type: functional, organism-based
KB = test: Cytotoxicity against human KB cells; assay type: functional, cell-based
Plasmodium falciparum = test: Antimalarial activity against Plasmodium falciparum; assay type: functional, organism-based
NCI-H187 = test: Cytotoxicity against human NCI-H187 cells; assay type: functional, cell-based
BC1 = test: Cytotoxicity against human BC1 cells; assay type: functional, cell-based
[1] = system: Mycobacterium tuberculosis; test: Antimycobacterial activity against Mycobacterium tuberculosis H37Ra by microplate alamar blue assay; assay type: functional
Procedure, shortened: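 Whole-cell microplate Alamar Blue test of M. tuberculosis H37Ra, read out as MIC in µg/mL. Isoniazid and kanamycin sulfate served as reference drugs.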

| SMILES | Activity (Candida albicans) | Activity (KB) | Activity (Plasmodium falciparum) | Activity (NCI-H187) | Activity (BC1) | MIC [1] |
| --- | --- | --- | --- | --- | --- | --- |
| CCCC/C=C\C#CC#CCCCCCCCCCCCC[C@H]1C[C@@H](CO)OC1=O | inactive | inactive | inactive | inactive | inactive |  |
| C=CCCCCCCC#CCCCC[C@@H]1C[C@@H](CO)OC1=O | inactive | inactive | inactive | inactive | inactive |  |
| C=CCC/C=C\C#CC#CCCCCCCCCCC[C@H]1C[C@@H](CO)OC1=O | inactive | inactive | inactive | inactive | inactive |  |
| CCCCCCC#CC#CCCCCCCCCCC[C@H]1C[C@@H](CO)OC1=O | inactive | inactive | inactive | inactive | inactive |  |
| CCCC/C=C/C#CC#CCCCCCCCCCC[C@H]1C[C@@H](CO)OC1=O [DEBILISONE C] | inactive | inactive | inactive | inactive | inactive | 12.5 µg/mL (≈ 32.3 µM) |
| C=CCCCCCCC#CCCCCCCCCCC[C@@H]1C[C@@H](CO)OC1=O | inactive | inactive | inactive | inactive | inactive |  |
| C=CCC/C=C/C#CC#CCCCCCCCCCC[C@H]1C[C@@H](CO)OC1=O [DEBILISONE E] | inactive | inactive | inactive | inactive | inactive | 25 µg/mL (≈ 65 µM) |
| CCCCC[C@H](O)C#CC#CCCCCCCCCCC[C@H]1C[C@@H](CO)OC1=O [DEBILISONE B] | inactive | inactive | inactive | inactive | inactive | 25 µg/mL (≈ 61.8 µM) |
